The source made the active and inactive calls. No cut-off for these calls is given here.
Columns and labels:
Influenza A virus = experiment: Antiviral activity against Influenza A virus (A/Puerto Rico/8/34(H1N1)) infected in MDCK cells assessed as inhibition of virus-induced cytocidal activity after 48 hrs by CellTiter-Glo assay; type: functional, organism-based; conditions: A/Puerto Rico/8/1934(H1N1)
Method in brief: (§1)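 MDCK cells infected with PR8 (mouse-adapted A/Puerto Rico/8/1934) or VR1679 at MOI = 1 and treated with compound at various concentrations for 2 days. Percent protection from virus killing was calculated by a formula. EC50 is the concentration giving 50% protection from the cytocidal effect. Values are mean ± SD of three independent experiments.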

[1] = Cytotoxicity against MDCK cells assessed as reduction in cell viability after 48 hrs by CellTiter-Glo assay; type: cell-based, Canis lupus familiaris; conditions: dog
Method in brief: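 Uninfected MDCK cells were exposed to compound. CC50 is the concentration that reduced cell viability by 50%.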

Influenza A virus H3N2 [2] = experiment: Antiviral activity against Influenza A virus H3N2 VR1679 infected in MDCK cells assessed as inhibition of virus-induced cytocidal activity after 48 hrs by CellTiter-Glo assay; type: functional, organism-based; method in brief: as §1
Influenza A virus H3N2 [3] = experiment: Antiviral activity against Influenza A virus H3N2 VR1679 infected in MDCK cells assessed as inhibition of viral nucleoprotein production at 10 uM after 6 hrs by immunostaining-based confocal microscopy; type: functional, organism-based
Method in brief: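 VR1679 infected MDCK cells at MOI = 1 with compound at 10 μM for 6 h. Cells were immunostained with FITC-conjugated anti-NP antibodies and DAPI for nuclei, and viral NP was imaged by laser-scanning confocal microscopy. Infected cells without compound served as controls.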

Influenza A virus H3N2 [4] = experiment: Antiviral activity against Influenza A virus H3N2 VR1679 infected in MDCK cells assessed as inhibition of virus-induced cytocidal activity compound treated 4 hrs post infection by time of addition assay; type: functional, organism-based
Method in brief: (§2)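 Time-of-addition assay: MDCK cells infected with VR1679 at MOI = 0.1, with compound added before infection or at various times post-infection. Percent protection of cells from virus killing was calculated by a formula. Data are the average of two independent experiments.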

Influenza A virus H3N2 [5] = experiment: Antiviral activity against Influenza A virus H3N2 VR1679 infected in MDCK cells assessed as inhibition of virus-induced cytocidal activity compound treated 6 hrs post infection by time of addition assay; type: functional, organism-based; method in brief: as §2
Influenza A virus H3N2 [6] = experiment: Antiviral activity against Influenza A virus H3N2 VR1679 infected in MDCK cells assessed as inhibition of virus-induced cytocidal activity compound treated 2 hrs post infection by time of addition assay; type: functional, organism-based; method in brief: as §2
Influenza A virus H3N2 [7] = experiment: Antiviral activity against Influenza A virus H3N2 VR1679 infected in MDCK cells assessed as inhibition of virus-induced cytocidal activity pretreated with compound before infection by time of addition assay; type: functional, organism-based; method in brief: as §2
MDCK = experiment: Binding affinity to recombinant Influenza A virus (A/Puerto Rico/8/1934(H1N1)) nucleoprotein in culture medium assessed as protection from Influenza A virus H3N2 VR1679-induced MDCK cytocidal activity after 2 days by CellTiter-Glo assay; type: cell-based
Method in brief: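 MDCK cells infected with VR1679 at MOI = 1, treated with compound with or without recombinant A/Puerto Rico/8/1934 NP at 500 μg/mL in the culture medium. Percent protection from virus killing was read 2 days after infection. Values are mean ± SD of three independent experiments.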

[8] = Selectivity ratio of EC50 for Influenza A virus (A/Puerto Rico/8/34(H1N1)) infected in MDCK cells to EC50 for Influenza A virus H3N2 VR1679 infected in MDCK cells; type: functional

| SMILES | EC50 (Influenza A virus) | CC50 at 48 h [1] | further results |
| --- | --- | --- | --- |
| CN1CCC[C@H]2C[C@H]3C[C@H](CN4CCCC[C@H]34)[C@@H]21 | 8.1 µM | > 80 µM | – |
| CC(C)CN1CCCC2=C[C@H]3C[C@H](CN4CCCC[C@H]34)[C@@H]21 | 34.5 µM | > 80 µM | – |
| Cc1onc(-c2ccccc2)c1C(=O)N1CCN(c2ccc([N+](=O)[O-])cc2Cl)CC1 [NUCLEOZIN] | 0.71 µM | > 80 µM | – |
| O=C1CCC[C@@H]2[C@H]3CCC[N+]4([O-])CCC[C@@H](CN12)[C@@H]34 (some centres not stated) [OXYMATRINE] | > 80 µM | > 80 µM | – |
| NC12CC3CC(CC(C3)C1)C2 [AMANTADINE] | > 80 µM | > 80 µM | – |
| C1CCN2C[C@@H]3C[C@@H](CN4CCCC[C@@H]34)[C@H]2C1 [SPARTEINE] | 19.7 µM | > 80 µM | – |
| CN1CC2CC(C1)c1cccc(=O)n1C2 (configuration not stated) | > 80 µM | > 80 µM | – |
| CN1CCC[C@@H]2C[C@H]3C[C@H](CN4CCCC[C@H]34)[C@@H]21 | 6.2 µM | > 80 µM | inhibition (Influenza A virus H3N2 [2]): Active; inhibition (Influenza A virus H3N2 [3]): Active; inhibition (Influenza A virus H3N2 [4]): Active; inhibition (Influenza A virus H3N2 [5]): inactive; inhibition (Influenza A virus H3N2 [6]): Active; inhibition (Influenza A virus H3N2 [7]): Active; Activity (MDCK): Active |
| C1CN[C@@H]2C(C1)C[C@H]1C[C@@H]2CN2CCCC[C@H]12 (mixture of isomers) | 11.2 µM | > 80 µM | – |
| C1=C2CCCN[C@H]2[C@@H]2C[C@H]1[C@H]1CCCCN1C2 | 14.5 µM | > 80 µM | – |
| O=C(c1ccc(C(=O)N2CCCC3=C[C@H]4C[C@H](CN5CCCC[C@H]45)[C@@H]32)s1)N1CCCC2=C[C@H]3C[C@H](CN4CCCC[C@H]34)[C@@H]21 | 2.4 µM | > 80 µM | – |
| CN1CCCC2=C[C@H]3C[C@H](CN4CCCC[C@H]34)[C@@H]21 | 9.6 µM | > 80 µM | – |
| CCOC(=O)C1=C[C@@H](OC(CC)CC)[C@H](NC(C)=O)[C@@H](N)C1 [OSELTAMIVIR] | > 80 µM | > 80 µM | Ratio EC50 [8]: >200; EC50 (Influenza A virus H3N2 [2]): > 80 µM; inhibition (Influenza A virus H3N2 [3]): inactive; inhibition (Influenza A virus H3N2 [4]): Active; inhibition (Influenza A virus H3N2 [5]): inactive; inhibition (Influenza A virus H3N2 [6]): Active; inhibition (Influenza A virus H3N2 [7]): Active; Activity (MDCK): inactive |
| C1=C2CCCN(CC3CCC3)[C@H]2[C@@H]2C[C@H]1[C@H]1CCCCN1C2 | 18.8 µM | > 80 µM | – |
| C1=C2CCCN(CC3CC3)[C@H]2[C@@H]2C[C@H]1[C@H]1CCCCN1C2 | 15.1 µM | > 80 µM | – |
| O=c1cccc2n1C[C@@H]1CNC[C@H]2C1 [CYTISINICLINE] | > 80 µM | > 80 µM | – |
| O=C1CCC[C@@H]2[C@H]3CCCN4CCC[C@@H](CN12)[C@@H]34 [MATRINE] | > 80 µM | > 80 µM | – |
| C1CCN2C[C@@H]3C[C@@H](CN4CCCC[C@H]34)[C@H]2C1 | 21.3 µM | > 80 µM | – |
| O=C(NCCN1CCCC2=C[C@H]3C[C@H](CN4CCCC[C@H]34)[C@@H]21)c1ccccc1F | 5.5 µM | > 80 µM | – |
| CCN1CCCC2=C[C@H]3C[C@H](CN4CCCC[C@H]34)[C@@H]21 | 7.7 µM | > 80 µM | – |
| C1=C2CCCN(CC3CCCCC3)[C@H]2[C@@H]2C[C@H]1[C@H]1CCCCN1C2 | 29.3 µM | > 80 µM | – |

Source: ChEMBL document CHEMBL3351411, “Identification and synthesis of quinolizidines with anti-influenza a virus activity” (ACS Med Chem Lett, 2014)
